Activity calls are given as the source filed them. No cut-off for these calls is given here.
What was measured:
Calu-1 = test: Effect on total ERK level in human Calu-1 cells incubated for 24 hrs by HTRF analysis; type: functional, cell-based
Procedure, shortened: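 Calu-1 cells carry two KRAS G12C alleles and were sourced from CLS. Total and pERK levels were both analyzed after compound treatment.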

Homo sapiens = species on record: Homo sapiens; test: Inhibition of N-terminal GST-tagged recombinant human SOS1 L901K mutant (564 to 1049 residues) expressed in Escherichia coli assessed as reduction in KRAS G12C mutant activation at 10 uM by HTRF analysis relative to control
[1] = molecular target: Bone morphogenetic protein receptor type-1B (Homo sapiens) (UniProt O00238); test: Inhibition of BMPR1B (unknown origin) assessed as residual activity at 100 nM by KINOMEscan analysis relative to control
[2] = molecular target: Tyrosine-protein kinase Fes/Fps (Homo sapiens) (UniProt P07332); test: Inhibition of FES (unknown origin) assessed as residual activity at 100 nM by KINOMEscan analysis relative to control
[3] = molecular target: T1, Tyrosine-protein kinase ITK/TSK (Homo sapiens) (UniProt Q08881); test: Inhibition of ITK (unknown origin) assessed as residual activity at 100 nM by KINOMEscan analysis relative to control
T1 sequence (whole entry): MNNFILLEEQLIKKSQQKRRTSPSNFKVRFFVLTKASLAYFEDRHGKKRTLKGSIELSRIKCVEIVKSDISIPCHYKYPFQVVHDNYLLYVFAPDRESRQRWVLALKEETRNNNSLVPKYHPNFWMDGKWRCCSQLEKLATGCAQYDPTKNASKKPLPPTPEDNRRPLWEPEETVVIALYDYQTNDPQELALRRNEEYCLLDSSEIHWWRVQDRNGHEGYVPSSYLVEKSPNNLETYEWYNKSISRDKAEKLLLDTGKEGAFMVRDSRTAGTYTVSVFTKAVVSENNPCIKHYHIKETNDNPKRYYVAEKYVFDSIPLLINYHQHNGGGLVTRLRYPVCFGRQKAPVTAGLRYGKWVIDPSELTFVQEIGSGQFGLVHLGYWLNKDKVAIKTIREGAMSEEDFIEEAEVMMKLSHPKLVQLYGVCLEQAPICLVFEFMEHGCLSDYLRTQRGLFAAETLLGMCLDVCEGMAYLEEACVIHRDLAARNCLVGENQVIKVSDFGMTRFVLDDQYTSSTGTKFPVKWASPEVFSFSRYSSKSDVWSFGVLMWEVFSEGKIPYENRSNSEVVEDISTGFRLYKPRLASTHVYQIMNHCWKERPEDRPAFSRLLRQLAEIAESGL

[4] = molecular target: T2, Serine/threonine-protein kinase RIO3 (Homo sapiens) (UniProt O14730); test: Inhibition of RIOK3 (unknown origin) assessed as residual activity at 100 nM by KINOMEscan analysis relative to control
T2 sequence (whole entry): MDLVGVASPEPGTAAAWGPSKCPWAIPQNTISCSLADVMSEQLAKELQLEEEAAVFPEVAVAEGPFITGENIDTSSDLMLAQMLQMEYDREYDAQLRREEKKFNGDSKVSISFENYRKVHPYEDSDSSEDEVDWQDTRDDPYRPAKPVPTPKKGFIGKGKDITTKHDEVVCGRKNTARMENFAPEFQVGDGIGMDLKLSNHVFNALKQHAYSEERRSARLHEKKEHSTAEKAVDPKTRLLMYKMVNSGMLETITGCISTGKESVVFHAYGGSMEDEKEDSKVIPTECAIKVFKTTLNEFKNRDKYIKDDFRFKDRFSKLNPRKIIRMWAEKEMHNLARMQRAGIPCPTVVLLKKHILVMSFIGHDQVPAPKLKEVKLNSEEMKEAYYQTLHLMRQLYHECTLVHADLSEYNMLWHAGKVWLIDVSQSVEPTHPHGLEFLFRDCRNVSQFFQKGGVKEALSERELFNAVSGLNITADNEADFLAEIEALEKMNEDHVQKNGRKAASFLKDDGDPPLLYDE

[5] = molecular target: T3, Serine/threonine-protein kinase TAO2 (Homo sapiens) (UniProt Q9UL54); test: Inhibition of TAOK2 (unknown origin) assessed as residual activity at 100 nM by KINOMEscan analysis relative to control
T3 sequence (whole entry): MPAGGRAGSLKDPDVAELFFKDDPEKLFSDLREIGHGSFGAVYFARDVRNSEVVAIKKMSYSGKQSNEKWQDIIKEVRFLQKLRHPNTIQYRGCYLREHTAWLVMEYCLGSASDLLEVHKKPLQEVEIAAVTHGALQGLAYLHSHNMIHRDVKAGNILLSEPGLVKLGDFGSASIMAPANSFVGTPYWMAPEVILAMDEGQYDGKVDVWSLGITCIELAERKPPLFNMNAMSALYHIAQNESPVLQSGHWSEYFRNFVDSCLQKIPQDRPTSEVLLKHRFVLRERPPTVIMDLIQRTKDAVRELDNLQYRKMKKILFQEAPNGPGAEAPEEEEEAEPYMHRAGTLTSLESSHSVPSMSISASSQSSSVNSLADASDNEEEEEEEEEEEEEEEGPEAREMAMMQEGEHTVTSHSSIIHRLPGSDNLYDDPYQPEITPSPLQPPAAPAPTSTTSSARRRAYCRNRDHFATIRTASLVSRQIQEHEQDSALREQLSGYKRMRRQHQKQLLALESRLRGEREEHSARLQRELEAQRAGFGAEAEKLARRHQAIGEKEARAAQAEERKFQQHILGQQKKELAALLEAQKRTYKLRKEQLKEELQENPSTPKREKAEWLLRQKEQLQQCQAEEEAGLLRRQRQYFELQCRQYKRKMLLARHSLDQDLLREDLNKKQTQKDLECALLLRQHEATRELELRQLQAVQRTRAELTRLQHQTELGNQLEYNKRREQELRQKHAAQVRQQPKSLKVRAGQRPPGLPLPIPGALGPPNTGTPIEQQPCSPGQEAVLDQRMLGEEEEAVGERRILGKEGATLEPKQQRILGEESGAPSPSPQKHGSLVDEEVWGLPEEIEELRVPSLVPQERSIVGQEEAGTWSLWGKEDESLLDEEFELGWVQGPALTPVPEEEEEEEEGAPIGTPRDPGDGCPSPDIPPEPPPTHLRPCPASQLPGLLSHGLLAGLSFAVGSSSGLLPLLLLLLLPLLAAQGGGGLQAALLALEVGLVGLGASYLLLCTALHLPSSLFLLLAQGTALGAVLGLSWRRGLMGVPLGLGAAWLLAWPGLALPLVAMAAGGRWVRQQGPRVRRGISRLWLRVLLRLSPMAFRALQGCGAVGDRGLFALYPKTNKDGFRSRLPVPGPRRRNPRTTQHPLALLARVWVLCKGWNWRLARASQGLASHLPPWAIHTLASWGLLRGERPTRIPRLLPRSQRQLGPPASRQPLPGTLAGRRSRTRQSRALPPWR

Sequence of Tyrosine-protein kinase Fes/Fps (Homo sapiens) (P07332 whole entry): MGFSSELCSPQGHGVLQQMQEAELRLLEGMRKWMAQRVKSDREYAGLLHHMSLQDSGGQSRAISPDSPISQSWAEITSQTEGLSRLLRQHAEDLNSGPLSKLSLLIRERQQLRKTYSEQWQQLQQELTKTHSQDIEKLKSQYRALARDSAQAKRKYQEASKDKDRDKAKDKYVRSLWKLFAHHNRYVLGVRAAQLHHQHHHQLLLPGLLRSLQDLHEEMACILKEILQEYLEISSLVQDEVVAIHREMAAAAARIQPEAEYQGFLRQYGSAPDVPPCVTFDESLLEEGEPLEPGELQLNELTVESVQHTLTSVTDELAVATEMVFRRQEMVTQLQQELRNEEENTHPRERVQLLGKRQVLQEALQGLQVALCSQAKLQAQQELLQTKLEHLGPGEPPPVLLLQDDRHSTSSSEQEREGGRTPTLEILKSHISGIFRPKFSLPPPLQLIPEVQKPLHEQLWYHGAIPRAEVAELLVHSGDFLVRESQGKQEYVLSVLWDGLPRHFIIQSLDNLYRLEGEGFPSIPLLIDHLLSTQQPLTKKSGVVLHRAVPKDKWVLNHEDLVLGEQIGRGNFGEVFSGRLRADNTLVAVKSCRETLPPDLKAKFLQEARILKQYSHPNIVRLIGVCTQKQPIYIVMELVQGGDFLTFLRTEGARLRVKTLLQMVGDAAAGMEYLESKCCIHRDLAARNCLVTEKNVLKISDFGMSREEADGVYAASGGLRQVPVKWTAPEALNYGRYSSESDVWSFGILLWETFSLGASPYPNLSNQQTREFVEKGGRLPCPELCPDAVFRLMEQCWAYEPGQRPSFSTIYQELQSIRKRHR
Sequence of Bone morphogenetic protein receptor type-1B (Homo sapiens) (O00238 whole entry): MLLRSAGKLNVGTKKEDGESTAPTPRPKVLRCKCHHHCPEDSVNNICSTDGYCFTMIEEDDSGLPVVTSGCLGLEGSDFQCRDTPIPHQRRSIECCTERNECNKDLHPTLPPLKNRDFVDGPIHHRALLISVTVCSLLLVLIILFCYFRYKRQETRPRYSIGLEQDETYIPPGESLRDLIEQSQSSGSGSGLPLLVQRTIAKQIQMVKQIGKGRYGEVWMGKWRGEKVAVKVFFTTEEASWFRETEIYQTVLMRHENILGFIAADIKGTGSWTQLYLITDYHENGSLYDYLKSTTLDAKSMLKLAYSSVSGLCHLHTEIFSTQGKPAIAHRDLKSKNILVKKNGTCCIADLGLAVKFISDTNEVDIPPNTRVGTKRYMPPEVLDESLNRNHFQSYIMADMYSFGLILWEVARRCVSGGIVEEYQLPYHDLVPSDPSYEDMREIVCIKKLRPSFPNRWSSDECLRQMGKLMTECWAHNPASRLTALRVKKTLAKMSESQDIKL

CNCc1ccccc1-c1csc([C@@H](C)Nc2nc(C)nc3cc(OC)c(OC)cc23)c1 [BAY-293]
Activity (Calu-1): inactive

COc1cc2ncnc(N[C@H](C)c3cccc4ccccc34)c2cc1OC
inhibition (Homo sapiens): 38%
Activity [1]: 92%
Activity [2]: 78%
Activity [3]: 73%
Activity [4]: 75%
Activity [5]: 94%
